pKi: −log10 of the molar value. ≈ marks a conversion by molar mass, not a printed value.
What was measured:
[1] = Bioavailability in Sprague-Dawley rat; type: ADME, organism-based; settings: in vivo
Staphylococcus aureus [2] = assay: Antibacterial activity against Staphylococcus aureus ATCC 29213 in absence of human serum; type: functional
Staphylococcus aureus [3] = assay: Antibacterial activity against Staphylococcus aureus ATCC 29213 in presence of human serum; type: functional
Summary of the method: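 Broth microdilution MIC per CLSI methods (modified), with human serum added to the liquid medium at a final 50% for S. aureus ATCC 29213.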

Streptococcus pneumoniae [4] = assay: Antibacterial activity against Streptococcus pneumoniae ATCC 10015; type: functional
Haemophilus influenzae = assay: Antibacterial activity against Haemophilus influenzae ATCC 51907; type: functional
Streptococcus pneumoniae [5] = assay: Antibacterial activity against Streptococcus pneumoniae ATCC 6303; type: functional
Streptococcus pneumoniae [6] = assay: Antibacterial activity against Streptococcus pneumoniae ATCC 6303-infeceted Sprague-Dawley rat assessed as reduction in lung bacterial density at 25 mg/kg, po administered twice at 18 and 26 hrs after bacterial challenge measured at 72 hrs postinfection; type: functional
Summary of the method: (§1)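 Male Sprague-Dawley rats (185-224 g), anesthetized, infected intratracheally with 0.2 mL (0.9 × 10⁷ CFU) S. pneumoniae ATCC 6303 serotype 3 grown overnight in enriched broth. Oral dosing in D5W at 18 and 26 h postinfection, 10 per group. Lungs homogenized for CFU at 72 h; mean log₁₀ CFU ± SEM against vehicle controls.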

Streptococcus pneumoniae [7] = assay: Antibacterial activity against Streptococcus pneumoniae ATCC 6303-infeceted Sprague-Dawley rat assessed as reduction in lung bacterial density at 50 mg/kg, po administered twice at 18 and 26 hrs after bacterial challenge measured at 72 hrs postinfection; type: functional; summary of the method: as §1
Staphylococcus aureus [8] = assay: Antibacterial activity against Staphylococcus aureus ATCC 29213-infected Sprague-Dawley rat assessed as reduction in bacterial density in thigh tissue at 50 mg/kg, iv administered 2 hrs after bacterial challenge measured at 8 hrs postinfection; type: functional
Summary of the method: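 Neutropenic male Sprague-Dawley rats (175-200 g); cyclophosphamide ip 150 mg/kg at day -4 and 50 mg/kg at day -1. Infection was 0.2 mL of 1 × 10⁷ CFU/mL S. aureus ATCC 29213 in saline, im into the thigh. Single iv tail-vein bolus at 2 h postinfection, D5W vehicle. Thighs homogenized for CFU 6 h post-dose; 0 h controls taken at 2 h. Mean log₁₀ CFU ± SEM; one-way ANOVA with Dunnett's test.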

[9] = Clearance in Sprague-Dawley rat; type: ADME, organism-based; settings: in vivo
[10] = Half life in Sprague-Dawley rat; type: ADME, organism-based; settings: in vivo
[11] = Volume of distribution at steady state in Sprague-Dawley rat; type: ADME, organism-based; settings: in vivo, read-out: Vdss
DNA gyrase = DNA gyrase (Staphylococcus aureus, UniProt P0A0K8+P20831); assay: Inhibition of Staphylococcus aureus DNA gyrase; type: protein-complex assay
Sequence of DNA gyrase (P0A0K8 whole entry): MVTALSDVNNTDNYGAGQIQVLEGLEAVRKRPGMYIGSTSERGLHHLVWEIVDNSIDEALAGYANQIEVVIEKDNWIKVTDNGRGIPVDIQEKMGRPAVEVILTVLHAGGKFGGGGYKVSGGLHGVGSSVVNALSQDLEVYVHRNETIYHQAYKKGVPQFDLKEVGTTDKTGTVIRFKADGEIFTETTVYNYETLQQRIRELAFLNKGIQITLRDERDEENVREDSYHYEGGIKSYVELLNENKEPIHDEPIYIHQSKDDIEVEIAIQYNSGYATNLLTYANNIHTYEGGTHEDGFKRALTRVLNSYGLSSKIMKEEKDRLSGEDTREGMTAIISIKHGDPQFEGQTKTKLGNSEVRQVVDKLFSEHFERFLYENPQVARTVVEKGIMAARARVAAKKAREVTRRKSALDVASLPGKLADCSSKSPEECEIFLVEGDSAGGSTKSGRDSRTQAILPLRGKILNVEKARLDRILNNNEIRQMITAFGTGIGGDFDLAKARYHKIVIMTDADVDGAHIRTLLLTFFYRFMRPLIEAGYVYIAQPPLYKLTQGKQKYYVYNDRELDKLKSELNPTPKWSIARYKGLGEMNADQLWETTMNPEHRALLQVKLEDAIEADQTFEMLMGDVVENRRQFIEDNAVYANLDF
Sequence of DNA gyrase (P20831 whole entry): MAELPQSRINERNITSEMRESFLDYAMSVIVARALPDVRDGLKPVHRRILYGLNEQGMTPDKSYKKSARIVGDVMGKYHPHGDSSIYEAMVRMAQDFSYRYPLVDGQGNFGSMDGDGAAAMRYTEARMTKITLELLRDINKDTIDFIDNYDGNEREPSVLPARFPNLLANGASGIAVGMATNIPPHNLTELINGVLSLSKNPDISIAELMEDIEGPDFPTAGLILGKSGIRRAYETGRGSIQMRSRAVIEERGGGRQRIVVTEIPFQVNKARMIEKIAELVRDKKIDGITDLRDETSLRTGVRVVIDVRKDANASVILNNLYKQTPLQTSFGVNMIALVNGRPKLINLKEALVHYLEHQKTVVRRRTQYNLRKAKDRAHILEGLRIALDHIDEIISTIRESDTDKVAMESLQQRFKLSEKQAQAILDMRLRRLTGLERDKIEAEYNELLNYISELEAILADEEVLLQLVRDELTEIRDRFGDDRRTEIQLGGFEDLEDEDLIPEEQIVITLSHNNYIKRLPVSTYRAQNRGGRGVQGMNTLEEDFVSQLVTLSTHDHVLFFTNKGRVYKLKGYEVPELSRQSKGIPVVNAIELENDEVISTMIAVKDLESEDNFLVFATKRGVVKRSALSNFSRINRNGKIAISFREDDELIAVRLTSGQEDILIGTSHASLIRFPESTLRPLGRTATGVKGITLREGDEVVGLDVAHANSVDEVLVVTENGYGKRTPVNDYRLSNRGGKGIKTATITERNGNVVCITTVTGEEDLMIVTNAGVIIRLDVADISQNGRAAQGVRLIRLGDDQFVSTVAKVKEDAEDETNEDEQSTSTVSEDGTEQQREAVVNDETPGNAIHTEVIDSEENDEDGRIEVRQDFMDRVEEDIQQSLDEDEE

[12] = Inhibition of Escherichia coli DNA gyrase
[13] = Inhibition of Escherichia coli topoisomerase 4

Row | Structure (SMILES) | bioavailability [1] | MIC (Staphylococcus aureus [2]) | MIC (Staphylococcus aureus [3]) | MIC (Streptococcus pneumoniae [4]) | MIC (Haemophilus influenzae) | MIC (Streptococcus pneumoniae [5]) | log10cfu (Streptococcus pneumoniae [6]) | log10cfu (Streptococcus pneumoniae [7]) | log10cfu (Staphylococcus aureus [8]) | clearance [9] | half-life [10] | Vd [11] | pKi (DNA gyrase) | pKi [12] | pKi [13]
1 | CCNC(=O)Nc1nc2cc(-c3cccnc3)cc(-c3ncccc3F)c2[nH]1 | 88.4% | 0.031 µg/mL (≈ 0.0824 µM) | 0.5 µg/mL | 0.004 µg/mL (≈ 0.0106 µM) | 1 µg/mL (≈ 2.66 µM) | 0.008 µg/mL (≈ 0.0213 µM) | 4.8 | 5.6 | 1.5 | 14.4 mL/min/kg | 42 min | 1.6 L/kg | 7.85 | > 8.40 | 7.64
2 | CCNC(=O)Nc1nc2cc(-c3cnc(OC)nc3)c(OC)cc2[nH]1 | – | 2 µg/mL (≈ 5.84 µM) | 8 µg/mL | 0.125 µg/mL (≈ 0.365 µM) | 4 µg/mL (≈ 11.7 µM) | – | – | – | – | – | – | – | 7.36 | 7.82 | 6.17
3 | CCOC(=O)Nc1nc2cc(/C=C/c3ccc(O)cc3)ccc2[nH]1 | – | > 16 µg/mL | > 16 µg/mL | > 16 µg/mL | > 16 µg/mL | – | – | – | – | – | – | – | 5.70 | 4.70 | < 4.22
4 | CCNC(=O)Nc1nc2cc(-n3cnc(C(=O)NC4CC4)c3)c(F)cc2[nH]1 | – | 4 µg/mL (≈ 10.8 µM) | 8 µg/mL | 0.063 µg/mL (≈ 0.17 µM) | 4 µg/mL (≈ 10.8 µM) | – | – | – | – | – | – | – | 8.00 | > 8.40 | 7.11
5 | CCNC(=O)Nc1nc2cc(-c3cccnc3)c(F)cc2[nH]1 | – | 1 µg/mL (≈ 3.34 µM) | 16 µg/mL | 0.25 µg/mL (≈ 0.835 µM) | 16 µg/mL (≈ 53.5 µM) | – | – | – | – | – | – | – | 7.42 | 7.48 | 6.17
6 | CCNC(=O)Nc1nc2cc(-c3cccnc3)c(C)cc2[nH]1 | – | 16 µg/mL (≈ 54.2 µM) | > 16 µg/mL | 0.5 µg/mL (≈ 1.69 µM) | 16 µg/mL (≈ 54.2 µM) | – | – | – | – | – | – | – | 7.07 | 7.21 | 5.85
7 | CCNC(=O)Nc1nc2cc(-c3cccnc3)ccc2[nH]1 | – | 16 µg/mL (≈ 56.9 µM) | > 16 µg/mL | 2 µg/mL (≈ 7.11 µM) | 16 µg/mL (≈ 56.9 µM) | – | – | – | – | – | – | – | 6.89 | 7.09 | 5.64
8 | CCNC(=O)Nc1nc2cc(-c3ccccc3)ccc2[nH]1 | – | > 16 µg/mL | > 16 µg/mL | > 16 µg/mL | > 16 µg/mL | – | – | – | – | – | – | – | 6.33 | 6.40 | 5.02
9 | CCNC(=O)Nc1nc2cc(-c3cccnc3)c(OC)cc2[nH]1 | – | 16 µg/mL (≈ 51.4 µM) | > 16 µg/mL | 2 µg/mL (≈ 6.42 µM) | > 16 µg/mL | – | – | – | – | – | – | – | 6.72 | 6.89 | 5.46
10 | CCNC(=O)Nc1nc2cc(-c3cccnc3)c(N3CCCCC3)cc2[nH]1 | – | 16 µg/mL (≈ 43.9 µM) | > 16 µg/mL | 2 µg/mL (≈ 5.49 µM) | > 16 µg/mL | – | – | – | – | – | – | – | 7.09 | 6.92 | 5.48
11 | CCNC(=O)Nc1nc2cc(-c3cncnc3)cc(-n3cccn3)c2[nH]1 | – | 0.031 µg/mL (≈ 0.089 µM) | 0.25 µg/mL | < 0.008 µg/mL | 0.25 µg/mL (≈ 0.718 µM) | – | – | – | – | – | – | – | 7.80 | > 8.40 | 7.24
12 | CCNC(=O)Nc1nc2cc(-n3cnc(C(=O)NC4CC4)c3)cc(-n3cccn3)c2[nH]1 | – | 0.5 µg/mL (≈ 1.19 µM) | 4 µg/mL | 0.003 µg/mL (≈ 0.00715 µM) | 0.25 µg/mL (≈ 0.596 µM) | – | – | – | – | – | – | – | 8.00 | > 8.40 | 7.92
13 | CCNC(=O)Nc1nc2cc(-c3cccnc3)cc(-c3ccccn3)c2[nH]1 | – | 0.031 µg/mL (≈ 0.0865 µM) | 2 µg/mL | 0.004 µg/mL (≈ 0.0112 µM) | 2 µg/mL (≈ 5.58 µM) | – | – | – | – | – | – | – | 8.15 | > 8.40 | 7.85
14 | CCNC(=O)Nc1nc2cc(-c3cccnc3)cc(-c3cccnc3)c2[nH]1 | – | 4 µg/mL (≈ 11.2 µM) | 16 µg/mL | 0.5 µg/mL (≈ 1.4 µM) | > 16 µg/mL | – | – | – | – | – | – | – | 7.77 | 8.22 | 5.89
15 | CCNC(=O)Nc1nc2cc(-c3cccnc3)cc(OCc3ccccc3)c2[nH]1 | – | 2 µg/mL (≈ 5.16 µM) | > 16 µg/mL | 1 µg/mL (≈ 2.58 µM) | > 16 µg/mL | – | – | – | – | – | – | – | 7.46 | 7.74 | 6.41
16 | CCNC(=O)Nc1nc2cc(-c3cccnc3)cc(C(=O)OC)c2[nH]1 | – | 0.063 µg/mL (≈ 0.186 µM) | 0.5 µg/mL | 0.016 µg/mL (≈ 0.0471 µM) | 0.5 µg/mL (≈ 1.47 µM) | – | – | – | – | – | – | – | 8.10 | > 8.40 | 7.46
17 | CCNC(=O)Nc1nc2cc(-c3cccnc3)cc(-n3cccn3)c2[nH]1 | – | 0.063 µg/mL (≈ 0.181 µM) | 4 µg/mL | 0.008 µg/mL (≈ 0.023 µM) | 1 µg/mL (≈ 2.88 µM) | – | – | – | – | – | – | – | 7.82 | > 8.40 | 7.34
18 | CCNC(=O)Nc1nc2cc(-c3ccn(C)c(=O)c3)cc(-c3ncccc3F)c2[nH]1 | – | 0.016 µg/mL (≈ 0.0394 µM) | 0.032 µg/mL | < 0.008 µg/mL | 0.125 µg/mL (≈ 0.308 µM) | – | – | – | – | – | – | – | 7.64 | > 8.40 | 7.96
19 | CCNC(=O)Nc1nc2cc(-c3cncnc3)ccc2[nH]1 | – | 4 µg/mL (≈ 14.2 µM) | 4 µg/mL | 0.5 µg/mL (≈ 1.77 µM) | 2 µg/mL (≈ 7.08 µM) | – | – | – | – | – | – | – | 7.31 | 7.70 | 5.96
20 | CCNC(=O)Nc1nc2cc(-n3cnc(C(=O)NC4CC4)c3)cc(-c3ccccn3)c2[nH]1 | – | 0.063 µg/mL (≈ 0.146 µM) | 0.25 µg/mL | 0.002 µg/mL (≈ 0.00465 µM) | 0.125 µg/mL (≈ 0.29 µM) | – | – | – | – | – | – | – | 7.92 | > 8.40 | 8.15
21 | CCNC(=O)Nc1nc2cc(-c3cccnc3)cc(C(=O)NC)c2[nH]1 | – | 16 µg/mL (≈ 47.3 µM) | > 16 µg/mL | 0.063 µg/mL (≈ 0.186 µM) | 16 µg/mL (≈ 47.3 µM) | – | – | – | – | – | – | – | 7.59 | 8.30 | 6.82
22 | CC(=O)NC[C@H]1CN(c2ccc(N3CCOCC3)c(F)c2)C(=O)O1 [LINEZOLID] | – | – | – | – | – | 0.4 µg/mL (≈ 1.19 µM) | 2.5 | 5.9 | – | – | – | – | – | – | –
23 | CO[C@@H]1[C@@H](OC(N)=O)[C@@H](O)[C@H](Oc2ccc3c(O)c(NC(=O)c4ccc(O)c(CC=C(C)C)c4)c(=O)oc3c2C)OC1(C)C [NOVOBIOCIN] | – | 0.125 µg/mL (≈ 0.204 µM) | > 16 µg/mL | 2 µg/mL (≈ 3.26 µM) | 0.063 µg/mL (≈ 0.103 µM) | – | – | – | – | – | – | – | – | – | –
